# PMC11792172 (Journal of natural products, 2025)
# Like-named read-outs stand apart in the source and are kept apart here.
# Legend:
# Na+/K+-ATPase (NKA) [1] = assay: Na+/K+-ATPase activity assay; assay type: biochemical; settings: for effect on NKA at a high concentration: high concentration (>100 μM), Figure 3
# Procedure, shortened: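 Luminescent ADP detection read out enzyme activity by quantifying the ADP formed during the enzymatic first half-reaction. Assays were run in triplicate and were representative of three independent experiments. IC50 was obtained from dose-response curves by nonlinear regression.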
# [2] = system: OVCAR5 ovarian cancer cells; assay: Cytotoxicity assay; assay type: cell-based; settings: Homo sapiens, OVCAR-5, 72 h, read-out: IC50, inhibition of viability, OVCAR5
# [3] = system: OVCAR3 ovarian cancer cells; assay: Cytotoxicity assay; assay type: cell-based; settings: Homo sapiens, OVCAR-3, 72 h, read-out: IC50, inhibition of viability, OVCAR3
# [4] = system: MDA-MB-435 melanoma cells; assay: Cytotoxicity assay; assay type: cell-based; settings: Homo sapiens, MDA-MB-435, 72 h, read-out: IC50, inhibition of viability, MDA-MB-435
# [5] = system: MDA-MB-231 breast cancer cells; assay: Cytotoxicity assay; assay type: cell-based; settings: Homo sapiens, MDA-MB-231, 72 h, read-out: IC50, inhibition of viability, MDA-MB-231
# Na+/K+-ATPase (NKA) [6] = settings: read-out: IC50, inhibition of NKA activity, cited from earlier work
smiles,measurement,setting,value
"CO[C@H]1C[C@H](O[C@H]2CC[C@@]3(C)[C@@H](C2)C[C@@H]2O[C@]24[C@@H]3[C@H](OC(C)=O)C(=O)[C@]2(C)[C@@H](C3=CC(=O)OC3)CC[C@]42O)O[C@@H](C)[C@@H]1OC(C)=O [1a, (−)-11,4′-di-O-acetylcryptanoside A]",effect on NKA at a high concentration,Na+/K+-ATPase (NKA) [1],activate NKA
"CC(=O)O[C@H]1C(=O)[C@@]2(C)[C@H]([C@H](OC(=O)c3ccccc3)[C@]3(O)C[C@H](OC(=O)[C@H](O)[C@@H](NC(=O)c4ccccc4)c4ccccc4)C(C)=C1C3(C)C)[C@]1(OC(C)=O)CO[C@@H]1C[C@@H]2O [Paclitaxel, paclitaxel]",IC50,[2],7.3 ± 0.1 nM
same,IC50,[3],4.9 ± 0.1 nM
same,IC50,[4],1.9 ± 0.1 nM
same,IC50,[5],3.8 ± 0.1 nM
"CO[C@H]1C[C@H](O[C@H]2CC[C@@]3(C)[C@@H](C2)C[C@@H]2O[C@]24[C@@H]3[C@H](O)C(=O)[C@]2(C)[C@@H](C3=CC(=O)OC3)CC[C@]42O)O[C@@H](C)[C@@H]1O [compound 1, (−)-Cryptanoside A]",IC50,Na+/K+-ATPase (NKA) [6]; data reported previously,1200 ± 100 nM
"CO[C@H]1C[C@H](O[C@H]2CC[C@@]3(C)[C@@H](C2)C[C@@H]2O[C@]24[C@@H]3[C@H](O)C(=O)[C@]2(C)[C@H](C3=CC(=O)OC3)CC[C@]42O)O[C@@H](C)[C@@H]1O [compound 2, (−)-17-epi-cryptanoside A]",IC50,"Na+/K+-ATPase (NKA) [1]; read-out: IC50, inhibition of NKA activity",> 20000 nM
"C[C@]12CC[C@H]3[C@@H](C=CC4=CC(=O)[C@H](O)C[C@@]43C)[C@@H]1CC[C@@H]2C(=O)O [compound 3, (+)-2-hydroxyandrosta-4,6-diene-3-one-17-carboxylic acid]",effect on NKA at a high concentration,Na+/K+-ATPase (NKA) [1],activate NKA
C[C@H]1O[C@@H](O[C@H]2[C@@H](O)C[C@H](O[C@H]3[C@@H](O)C[C@H](O[C@H]4CC[C@@]5(C)[C@H](CC[C@@H]6[C@@H]5C[C@@H](O)[C@]5(C)[C@@H](C7=CC(=O)OC7)CC[C@]65O)C4)O[C@@H]3C)O[C@@H]2C)C[C@H](O)[C@@H]1O [digoxin],IC50,Na+/K+-ATPase (NKA) [6],230 ± 20 nM
